Shown are actives, neighbours in structure and some others; about 3.5% of the full set was active somewhere.
MrgX1 antag: antagonists of human MrgX1 receptor, primary screen, HEK293 cells, Fluo-4 calcium flux; Mas-related G-protein coupled receptor member X1 (Homo sapiens), Q96LB2; BAM8-22 antagonism; active compounds read low; B-score at 10 µM; 1.3% of 310,000 active; AID 588676, 2011;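 active means calcium-response B-score plate-corrected more than 3 library SD below zero, starting fluorescence within 5 deviations, no agonist response on first addition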;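 further: peak minus trough fluorescence over baseline after final BAM8-22 challenge near maximal dose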
Target sequence (Q96LB2 whole entry, looked up): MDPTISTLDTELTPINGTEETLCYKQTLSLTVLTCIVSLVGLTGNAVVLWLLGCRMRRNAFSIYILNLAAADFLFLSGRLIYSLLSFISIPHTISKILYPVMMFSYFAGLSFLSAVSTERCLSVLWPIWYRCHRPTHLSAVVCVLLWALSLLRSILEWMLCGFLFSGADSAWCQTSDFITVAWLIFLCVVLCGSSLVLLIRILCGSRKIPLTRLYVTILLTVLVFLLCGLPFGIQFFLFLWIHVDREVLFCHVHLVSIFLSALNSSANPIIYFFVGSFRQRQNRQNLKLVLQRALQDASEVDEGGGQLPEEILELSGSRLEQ
RGS4 inh: RGS4 inhibitors, primary screen, cell-based, HEK293 M3R inducible RGS4, calcium flux | Regulator of G-protein signaling 4 (Homo sapiens), P49798 | Fluo-4 calcium flux; active compounds read high; triggered by carbachol at its EC20 | B-score at 10 µM | 0.45% of 310,000 active | AID 463165, 2010;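 active means B-score, a plate-corrected calcium signal, over three deviations above library mean, with baseline fluorescence within five deviations of library mean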;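 further: RGS4 expression induced by doxycycline in cells with stable M3 receptor; B-score is computed from the integrated fluorescence ratio over baseline after carbachol; higher B-score means a larger calcium signal and so more RGS4 inhibition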
Target sequence (P49798 whole entry, looked up): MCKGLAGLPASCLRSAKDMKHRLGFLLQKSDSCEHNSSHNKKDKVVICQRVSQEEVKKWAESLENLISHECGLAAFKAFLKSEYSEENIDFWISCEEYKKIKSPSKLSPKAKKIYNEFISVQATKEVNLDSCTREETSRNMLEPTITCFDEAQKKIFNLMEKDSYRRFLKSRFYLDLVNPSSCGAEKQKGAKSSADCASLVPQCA
MrgX1 agonist: agonists of human MrgX1 receptor, primary screen, HEK293 cells, Fluo-4 calcium flux | Mas-related G-protein coupled receptor member X1 (Homo sapiens), Q96LB2 | Fluo-4 calcium fluorescence, agonist mode; active compounds read high | B-score at 10 µM | 0.44% of 310,000 active | AID 588627, 2011;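 active means calcium response B-score plate-corrected fluorescence ratio at least 3 library SD, with starting fluorescence B-score inside 5 SD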
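Material – MrgX1-expressing HEK293 cells · Input – 15,000 cells seeded per well · Dosing – compound as first of three additions · Times – overnight seeding, then 1 h dark dye loading · Measured by – kinetic Fluo-4 NW fluorescence of intracellular calcium · Read-out – B-scored fluorescence response ratio · Benchmarks – positive and negative control wells on each plate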
MrgX1 PAM: positive allosteric modulators of MrgX1, primary screen, HEK293 cells, Fluo-4 calcium flux; FDSS; active compounds read high; 0.63% of 310,000 active; Mas-related G-protein coupled receptor member X1 (Homo sapiens), Q96LB2; B-score at 10 µM;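 active means plate-corrected calcium response at least 3 library SD above typical, normal starting fluorescence, not activating the receptor alone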;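 further: compound read alongside a low EC10 to EC30 dose of BAM8-22 agonist; peak minus trough fluorescence over baseline measured at the second addition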
RGS4 act: RGS4 potentiators or activators, primary screen, cell-based, HEK293 M3R inducible RGS4, calcium flux | carbachol calcium flux Fluo4; active compounds read low | B-score at 10 µM | 0.92% of 310,000 active;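 active means B-score of the integrated calcium signal more than 4 SD below the library mean, with starting fluorescence not abnormally high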;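 further: negative B-score means reduced calcium response which marks RGS4 activation or potentiation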
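Reagent: ECmax carbachol challenge; Test system: M3R-expressing HEK293 line, RGS4 induced by doxycycline; Schedule: overnight RGS4 induction, 30 min dye load 37 °C, 20 min compound RT; Detection: calcium dye Fluo4 fluorescence; Read-out: Agonist-evoked peak-minus-minimum fluorescence over baseline, integrated ratio, B score.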
MrgX1 allo conf: MrgX1 positive allosteric modulators, duplicate retest, confirmation, HEK293 cells, Fluo-4 calcium flux | shares compounds with MrgX1 PAM | Fluo-4 calcium fluorescence, FDSS | activation (ratio percentage), % at 10 µM | 13% of 1,200 active | AID 602413, 2012;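 active means ratio at least 3 SD above the weak peptide control, stable starting fluorescence, no direct agonism earlier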;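 further: compound followed by low BAM8-22 agonist challenge near EC20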
MrgX1 ant reconf: MrgX1 receptor antagonists, duplicate retest, confirmation, HEK293 cells, Fluo-4 calcium flux | shares compounds with MrgX1 antag | BAM8-22 calcium flux; active compounds read low | remaining BAM8-22 calcium response % of control (active compounds read low), % at 10 µM | 19% of 2,300 active | AID 602420, 2012;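 active means remaining agonist calcium response no higher than 100% minus 3 SD of agonist-only control wells, with starting fluorescence near control levels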;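 further: agonist BAM8-22 given at a near maximal EC90 to ECmax level; peak minus minimum fluorescence divided by baseline after agonist addition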
HEK293 Ca flux: nonspecific calcium signal in parental HEK293, confirmation, counter-screen for MrgX1 antagonist project, parental HEK293 cells, Fluo-4 calcium flux; shares compounds with MrgX1 antag; 2% of 4,000 active; Fluo-4 calcium fluorescence, FDSS; fluorescence ratio F(max-min)/F0 at 10 µM; AID 624111, 2012;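 active means duplicate-averaged calcium fluorescence ratio at least three times the standard deviation of buffer wells, a nonspecific response in parental cells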
HEK293 Ca counter: calcium response in parental HEK293 cells, primary screen, counter-screen for MrgX1 allosteric activator project, cell-based, Fluo-4 calcium flux, duplicate. shares compounds with MrgX1 antag. Fluo-4 fluorescence ratio; active compounds read high. 0.4% of 4,000 active. fluorescence ratio F(max-min)/F0 at 10 µM;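 active means calcium fluorescence ratio, averaged over duplicates, at least 3 SD of the buffer-well ratio, meaning a nonspecific response in receptor-free cells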;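 further: untransfected parental HEK293 lacking MrgX1 used as counterscreen for MrgX1 allosteric activators; fluorescence change taken during the second addition on a kinetic imager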
HEK293 Ca cntr2: calcium response in parental HEK293 cells, primary screen, counter-screen for MrgX1 agonist project, cell-based, Fluo-4 calcium flux, duplicate, agonist mode; shares compounds with MrgX1 antag; Fluo-4 calcium fluorescence (FDSS); active compounds read high; fluorescence ratio F(max-min)/F0 at 10 µM; 8.7% of 4,000 active; AID 624115, 2012;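 active means calcium fluorescence ratio at least three times the spread of buffer wells, meaning a non-specific response in parental cells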
Starred values were filed as active, the others as inactive; i = inactive; · = no result shown.

SMILES	MrgX1 antag	RGS4 inh	MrgX1 agonist	MrgX1 PAM	RGS4 act	MrgX1 ant reconf	HEK293 Ca flux	HEK293 Ca counter	HEK293 Ca cntr2	others
CC(=O)Cc1nsc(NC(=O)c2ccc(-c3ccccc3Cl)o2)n1	i	i	i	25.7*	i	·	i	i	i	MrgX1 allo conf=i
CCN1CCN(c2ncnc3scc(-c4ccc(C)cc4)c23)CC1	i	i	i	i	i	·	·	·	·
Cc1cc(N2CCN(C)CC2)nc2ccc(NC(=S)N3CCC4(CC3)OCCO4)cc12	i	i	i	7.36*	i	·	i	i	i	MrgX1 allo conf=i
N#Cc1cc(NC2CCCC2)c([N+](=O)[O-])cc1C#N	-12.1*	i	i	i	i	i	i	i	i
COc1ccc(CN(C)c2ncnc3sccc23)c(OC)c1OC	i	i	i	i	i	·	·	·	·
O=C(NCC(c1cccs1)N1CCOCC1)c1ccc(Cl)c([N+](=O)[O-])c1 (stereo unspecified)	i	i	i	i	i	·	·	·	·
CN1CCOCCOCCN(C)C1=O	-4.59*	i	i	i	i	i	i	i	i
Cc1cccc(NC(=O)C(CC(C)C)NC(=O)C2CCC(C)CC2)n1 (stereo unspecified)	i	i	i	i	i	·	·	·	·
Cc1ccccc1Nc1ncnc2c1cnn2-c1ccccc1	i	i	i	11.5*	i	·	i	i	i	MrgX1 allo conf=i
Cc1ccc(NS(=O)(=O)c2cccc(C(=O)NCC(c3ccc(F)cc3)N3CCOCC3)c2)cc1 (stereo unspecified)	i	i	i	i	i	·	·	·	·
CS(=O)(=O)N1CCC(C(=O)Nc2cccc([N+](=O)[O-])c2)CC1	i	i	i	i	i	·	·	·	·
CCn1c(SCC(=O)Nc2cc(C)on2)nc2c1c(=O)n(C)c(=O)n2C	-6.99*	i	i	i	i	i	i	i	i
Cc1ccc2[nH]c(=O)c(CN(CC3CCCO3)C(=O)c3cccs3)cc2c1 (stereo unspecified)	i	i	i	35.5*	i	·	i	i	i	MrgX1 allo conf=i
Cc1onc(-c2ccccc2)c1CNC(=O)Nc1cccc(Cl)c1	-6.55*	i	i	i	i	81.7%*	i	i	i
CCCCn1c(SCC(=O)Nc2cc(C)on2)nnc1-c1cccs1	i	i	i	6.76*	i	·	i	i	i	MrgX1 allo conf=i
Cc1cc(C)cc(NC(=O)NCc2c(-c3ccccc3)noc2C)c1	i	i	i	i	i	·	·	·	·
Cc1nnnn1-c1ccc(CC(=O)O)cc1	-7.12*	i	i	i	i	i	i	i	i
CCOC(=O)c1sc(N)nc1C(C)(C)C	i	i	i	i	i	·	·	·	·
CCCc1cc(C(=O)N2CCCC(C(=O)c3cccc4ccccc34)C2)n(C)n1 (stereo unspecified)	i	i	i	12.2*	i	·	i	i	i	MrgX1 allo conf=i
COC(=O)CC1COc2ccccc2N1C(=O)c1cc(OC)c(OC)c(OC)c1 (stereo unspecified)	-4.99*	i	i	i	i	i	i	i	i
COc1ccccc1NC(=O)N1c2ccc(F)cc2CCC1C (stereo unspecified)	i	i	i	10.1*	i	·	i	i	i	MrgX1 allo conf=i
O=C(NC12CC3CC(CC(C3)C1)C2)c1ccc(-c2ccccc2Cl)o1	i	i	i	6.74*	i	·	i	i	i	MrgX1 allo conf=i
O=C1CC2(CCCC2)Oc2ccccc21	i	i	i	i	i	·	·	·	·
Nc1cc(Nc2ccc(Br)cc2)nc(N)n1	-8.64*	i	i	7.52*	i	i	i	i	i	MrgX1 allo conf=i
Cc1cc(F)ccc1S(=O)(=O)N1CCC2(CC1)OCCN2S(=O)(=O)c1cccs1	i	i	i	i	i	·	·	·	·
SMILES	MrgX1 antag	RGS4 inh	MrgX1 agonist	MrgX1 PAM	RGS4 act	MrgX1 ant reconf	HEK293 Ca flux	HEK293 Ca counter	HEK293 Ca cntr2	others
c1ccc(Cc2c[nH]c3ccccc23)cc1	i	i	i	6.64*	i	·	i	i	i	MrgX1 allo conf=i
Cc1ccc(SCCNS(C)(=O)=O)cc1	-5.07*	i	i	i	i	i	i	i	i
Cc1ccc(N=Cc2sc(O)c3ccccc23)cc1	-6.89*	i	i	6.99*	i	75.3%*	i	i	i	MrgX1 allo conf=i
Nc1ccc(Oc2cccc(Oc3ccc(N)cc3)c2)cc1	i	i	i	i	i	·	·	·	·
COc1ccc(NC(=O)CC2C(=O)N(c3ccc(Cl)cc3)C(=S)N2NC(=O)c2cccc(F)c2)cc1 (stereo unspecified)	i	i	i	i	i	·	·	·	·
O=C(NC(=S)Nc1ccc2[nH]c(=O)[nH]c2c1)c1cccc(F)c1	i	i	i	i	i	·	·	·	·
O=C(Oc1ccc(C(=S)N2CCOCC2)cc1)c1ccc([N+](=O)[O-])cc1[N+](=O)[O-]	i	i	i	i	i	·	·	·	·
